Laboratory results from ChEMBL document CHEMBL1152984, “Design, synthesis, and structure-activity relationships of benzophenone-based tetraamides as novel antibacterial agents” (J Med Chem, 2009).
≈ marks a conversion by molar mass, not a printed value. Calls of active or inactive are those of the source. The calls are words filed in the database; no cut-off is given here.

Legend:
Nucleic Acid [1] = experiment: Binding affinity to Staphylococcus aureus DNA at 25 to 200 ug/mL by Hoescht dye competition assay; type: nucleic-acid assay
In short: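 Compounds at 25, 50, 100, 150 and 200 mg/L were added in triplicate, and the drop in emission at 461 nm was measured against Hoechst-stained untreated cells.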

Staphylococcus aureus [2] = experiment: Antibacterial activity against methicillin-resistant Staphylococcus aureus; type: functional
Nucleic Acid [3] = experiment: Binding affinity to DNA AT hairpin (5'-CGAAAAACAAAAAGTTTTTCG- 3') oligonucleotide by ethidium bromide displacement assay; type: nucleic-acid assay
In short: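 DNA binding: ethidium bromide (4.0 μM) and AT hairpin (8.0 μM) in 0.1 M Tris-HCl with 25 mM NaCl, pH 7.0, were titrated with compound. Fluorescence (ex 545, em 595 nm) was read after 5 min and corrected for volume. K = K_EB[E]/[agent], where [agent] is the concentration that lowers fluorescence by 50%.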

Nucleic Acid [4] = experiment: Binding affinity to Escherichia coli DNA at 25 to 200 ug/mL by Hoescht dye competition assay; type: nucleic-acid assay
Staphylococcus aureus [5] = experiment: Antibacterial activity against vancomycin-resistant Staphylococcus aureus; type: functional
Escherichia coli = experiment: Antibacterial activity against Escherichia coli; type: functional
Staphylococcus aureus [6] = experiment: Antibacterial activity against glycopeptide-intermediate Staphylococcus aureus; type: functional
Staphylococcus aureus [7] = experiment: Antibacterial activity against Staphylococcus aureus assessed as depolarization at […] measured for 60 mins by fluorescence spectrophotometer relative to nisin; type: functional, organism-based
In short: (§1)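 Cells were loaded with 0.4 μM diSC3(5) for 1 h at 37 °C, then KCl was added. After compound addition in a stirred cuvette at 37 °C, fluorescence (ex 622, em 670 nm) was followed for 60 min. Cells plus dye gave the background; the change was expressed as % of the nisin control (100%).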

CHO = experiment: Cytotoxicity against CHO cells assessed as cell viability at 25 to 100 times MIC after 24 hrs by MTS assay; type: cell-based, Cricetulus griseus; conditions: chinese hamster
In short: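 CHO cells in RPMI-1640 were seeded at 5000 cells/well, allowed to attach overnight, then exposed to 25, 50 and 100 mg/L for 24 h. MTS was added for 120 min and absorbance read at 505 nm. Results are % versus untreated controls (with or without 5% DMSO), from at least three experiments.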

Enterococcus = experiment: Antibacterial activity against vancomycin-resistant Enterococcus; type: functional
Staphylococcus aureus [8] = experiment: Antibacterial activity against Staphylococcus aureus ATCC 29213 assessed as inhibition of protein synthesis at 8 times MIC treated 5 mins before [3H]leucine challenge measured after 30 mins by [3H]leucine incorporation assay; type: functional, organism-based
In short: (§2)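 Cells were added to triplicate wells with compound (0.25-4.0 μg/mL), with 5% DMSO as the no-drug control; protein-synthesis reactions used M9 minimal medium. After 5 min at room temperature, 0.5-1.0 μCi of [3H]thymidine, uridine, N-acetylglucosamine or leucine was added. Reactions ran 15-30 min (60 min for cell wall). Cold-TCA precipitates were filtered, washed and scintillation-counted.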

Staphylococcus aureus [9] = experiment: Antibacterial activity against Staphylococcus aureus ATCC 29213 assessed as inhibition of DNA synthesis at 8 times MIC treated 5 mins before [3H]thymidine challenge measured after 30 mins by [3H]thymidine incorporation assay; type: functional, organism-based; in short: as §2
Staphylococcus aureus [10] = experiment: Antibacterial activity against Staphylococcus aureus ATCC 29213 assessed as inhibition of RNA synthesis at 8 times MIC treated 5 mins before [3H]uridine challenge measured after 30 mins by [3H]uridine incorporation assay; type: functional, organism-based; in short: as §2
Staphylococcus aureus [11] = experiment: Antibacterial activity against Staphylococcus aureus ATCC 29213 assessed as inhibition of lipid synthesis at 8 times MIC treated 5 mins before [3H]glycerol challenge measured after 60 mins by [3H]glycerol incorporation assay; type: functional, organism-based
In short: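 S. aureus at early exponential phase, 0.1 mL cells in triplicate tubes with agent (0.25-4.0 μg/mL) or cerulenin control. Pre-incubated 5 min at room temperature before adding [3H]glycerol at 0.5 μCi. After centrifugation, the organic phase was dried and counted by liquid scintillation.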

Staphylococcus aureus [12] = experiment: Antibacterial activity against Staphylococcus aureus assessed as depolarization at 32 mg/L measured for 60 mins by fluorescence spectrophotometer relative to nisin; type: functional, organism-based; in short: as §1
Staphylococcus aureus [13] = experiment: Antibacterial activity against Staphylococcus aureus ATCC 29213 assessed as inhibition of cell wall synthesis at 8 times MIC treated 5 mins before [3H]N-acetylglucosamine challenge measured after 30 mins by [3H]N-acetylglucosamine incorporation assay; type: functional, organism-based
In short: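 Culture added to triplicate wells with agent (0.25-4.0 μg/mL) or 5% DMSO no-drug control. Pre-incubated 5 min at room temperature, then [3H]N-acetylglucosamine at 0.5-1.0 μCi. Stopped with cold 5% TCA and held 30 min on ice. Precipitate filter-collected, washed, and scintillation counted. Vancomycin was the positive control.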

Staphylococcus aureus [14] = experiment: Antibacterial activity against Staphylococcus aureus ATCC 29213 assessed as inhibition of DNA synthesis at 0.5 to 8 times MIC treated 5 mins before [3H]thymidine challenge measured after 30 mins by [3H]thymidine incorporation assay; type: functional, organism-based; in short: as §2
Staphylococcus aureus [15] = experiment: Antibacterial activity against Staphylococcus aureus ATCC 29213 assessed as inhibition of protein synthesis at 0.5 to 8 times MIC treated 5 mins before [3H]leucine challenge measured after 30 mins by [3H]leucine incorporation assay; type: functional, organism-based; in short: as §2
Staphylococcus aureus [16] = experiment: Antibacterial activity against Staphylococcus aureus ATCC 29213 assessed as inhibition of RNA synthesis at 0.5 to 8 times MIC treated 5 mins before [3H]uridine challenge measured after 30 mins by [3H]uridine incorporation assay; type: functional, organism-based; in short: as §2
Staphylococcus aureus [17] = experiment: Antibacterial activity against Staphylococcus aureus ATCC 29213 assessed as inhibition of lipid synthesis at 0.5 to 8 times MIC treated 5 mins before [3H]glycerol challenge measured after 60 mins by [3H]glycerol incorporation assay; type: functional, organism-based
In short: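 Lipid synthesis: early-exponential S. aureus was mixed in triplicate with compound (0.25-4.0 μg/mL) or cerulenin. After 5 min at room temperature, [3H]glycerol (0.5 μCi) was added. Mixtures were centrifuged, and the organic phase was dried and counted by liquid scintillation.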

Staphylococcus aureus [18] = experiment: Antibacterial activity against Staphylococcus aureus ATCC 29213 assessed as inhibition of cell wall synthesis at 0.5 to 8 times MIC treated 5 mins before [3H]N-acetylglucosamine challenge measured after 30 mins by [3H]N-acetylglucosamine incorporation assay; type: functional, organism-based
Staphylococcus aureus [19] = experiment: Antibacterial activity against Staphylococcus aureus assessed as depolarization at 4 mg/L measured for 60 mins by fluorescence spectrophotometer relative to nisin; type: functional, organism-based; in short: as §1

| SMILES | MIC (Staphylococcus aureus [2]) [µg/mL] | Ka (Nucleic Acid [3]) [×10⁶ /M] | MIC (Staphylococcus aureus [5]) [µg/mL] | also measured |
| --- | --- | --- | --- | --- |
| CN1CCN(CCCNC(=O)c2cc(NC(=O)c3ccc(C(=O)c4ccc(C(=O)Nc5cc(C(=O)NCCCN6CCN(C)CC6)n(C)c5)cc4)cc3)cn2C)CC1 | > 32 | 0.108 | > 32 | Activity (Nucleic Acid [1]): inactive; Activity (Nucleic Acid [4]): inactive |
| Cn1cc(NC(=O)c2ccc(C(=O)c3ccc(C(=O)Nc4cc(C(=O)NCCN5CCOCC5)n(C)c4)cc3)cc2)cc1C(=O)NCCN1CCOCC1 | 4 (≈ 5.41 µM) | – | 8 (≈ 10.8 µM) | – |
| Cn1cc(NC(=O)c2ccc(C(=O)c3ccc(C(=O)Nc4cc(C(=O)NCCN5CCCC5)n(C)c4)cc3)cc2)cc1C(=O)NCCN1CCCC1 | 1 (≈ 1.41 µM) | 0.679 | 2 (≈ 2.83 µM) | MIC (Escherichia coli): 16 µg/mL (≈ 22.6 µM); Activity (Nucleic Acid [1]): Active; MIC (Staphylococcus aureus [6]): 0.5 µg/mL (≈ 0.707 µM); Activity (Staphylococcus aureus [7]): Active; Activity (CHO): Not Active; MIC (Enterococcus): 4 µg/mL (≈ 5.66 µM); Activity (Nucleic Acid [4]): Active |
| CC(=O)NC[C@H]1CN(c2ccc(N3CCOCC3)c(F)c2)C(=O)O1 | – | – | – | Activity (Staphylococcus aureus [8]): Active |
| Cn1cc(NC(=O)c2ccc(C(=O)c3ccc(C(=O)Nc4cn(C)c(C(=O)NCCN5CCCC5)n4)cc3)cc2)nc1C(=O)NCCN1CCCC1 | 32 (≈ 45.1 µM) | – | 32 (≈ 45.1 µM) | – |
| Cn1cc(NC(=O)c2ccc(C(O)c3ccc(C(=O)Nc4cc(C(=O)NCCN5CCCC5)n(C)c4)cc3)cc2)cc1C(=O)NCCN1CCCC1 | > 32 | 0.175 | > 32 | – |
| O=C(O)c1cn(C2CC2)c2cc(N3CCNCC3)c(F)cc2c1=O | – | – | – | Activity (Staphylococcus aureus [9]): Active |
| CN(C)c1ccc(NC(=O)c2nc(NC(=O)c3ccc(C(=O)c4ccc(C(=O)Nc5cn(C)c(C(=O)Nc6ccc(N(C)C)cc6)n5)cc4)cc3)cn2C)cc1 | > 32 | – | > 32 | – |
| CO[C@H]1/C=C/O[C@@]2(C)Oc3c(C)c(O)c4c(O)c(c(/C=N/N5CCN(C)CC5)c(O)c4c3C2=O)NC(=O)/C(C)=C\C=C\[C@H](C)[C@H](O)[C@@H](C)[C@@H](O)[C@@H](C)[C@H](OC(C)=O)[C@@H]1C | – | – | – | Activity (Staphylococcus aureus [10]): Active |
| CN(C)CCCNC(=O)c1cc(NC(=O)c2ccc(C(=O)c3ccc(C(=O)Nc4cc(C(=O)NCCCN(C)C)n(C)c4)cc3)cc2)cn1C | 8 (≈ 11.7 µM) | 1 | 16 (≈ 23.4 µM) | MIC (Staphylococcus aureus [6]): 8 µg/mL (≈ 11.7 µM) |
| Cn1cc(NC(=O)c2ccc(C(=O)c3ccc(C(=O)Nc4cn(C)c(C(=O)NCCN5CCCCC5)n4)cc3)cc2)nc1C(=O)NCCN1CCCCC1 | 4 (≈ 5.43 µM) | – | 8 (≈ 10.9 µM) | Activity (Nucleic Acid [1]): Active; Activity (Nucleic Acid [4]): Active |
| C/C=C/C/C=C/CCC(=O)[C@H]1O[C@H]1C(N)=O | – | – | – | Activity (Staphylococcus aureus [11]): Active |
| Cn1cc(NC(=O)c2ccccc2)cc1C(=O)NCCN1CCCC1 | > 32 | 0.11 | > 32 | – |
| Cn1cc(NC(=O)c2ccccc2)cc1C(=O)NCCN1CCCCC1 | > 32 | 0.173 | > 32 | – |
| Cn1cc(NC(=O)c2ccc(C(=O)c3ccccc3)cc2)cc1C(=O)NCCN1CCCCC1 | – | 0.227 | – | – |
| Cn1cc(NC(=O)c2ccc(C(O)c3ccc(C(=O)Nc4cc(C(=O)NCCN5CCCCC5)n(C)c4)cc3)cc2)cc1C(=O)NCCN1CCCCC1 | > 32 | 0.0098 | > 32 | – |
| Cn1cc(NC(=O)CCCCCCCCCCCC(=O)Nc2cc(C(=O)NCCN3CCCCC3)n(C)c2)cc1C(=O)NCCN1CCCCC1 | > 32 | 0.0125 | > 32 | – |
| Cn1cc(NC(=O)c2ccc(Cc3ccc(C(=O)Nc4cc(C(=O)NCCN5CCCCC5)n(C)c4)cc3)cc2)cc1C(=O)NCCN1CCCCC1 | > 32 | 0.0238 | > 32 | – |
| Cn1cc(NC(=O)CCCCCCCCCCCC(=O)Nc2cc(C(=O)NCCN3CCCC3)n(C)c2)cc1C(=O)NCCN1CCCC1 | > 32 | 0.021 | > 32 | Activity (Staphylococcus aureus [12]): inactive |
| Cn1cc(NC(=O)c2ccc(Cc3ccc(C(=O)Nc4cc(C(=O)NCCN5CCCC5)n(C)c4)cc3)cc2)cc1C(=O)NCCN1CCCC1 | > 32 | 0.154 | > 32 | – |
| CN[C@H](CC(C)C)C(=O)N[C@H]1C(=O)N[C@@H](CC(N)=O)C(=O)N[C@H]2C(=O)N[C@H]3C(=O)N[C@H](C(=O)N[C@H](C(=O)O)c4cc(O)cc(O)c4-c4cc3ccc4O)[C@H](O)c3ccc(c(Cl)c3)Oc3cc2cc(c3O[C@@H]2O[C@H](CO)[C@@H](O)[C@H](O)[C@H]2O[C@H]2C[C@](C)(N)[C@H](O)[C@H](C)O2)Oc2ccc(cc2Cl)[C@H]1O | – | – | – | Activity (Staphylococcus aureus [13]): Active |
| Cn1cc(NC(=O)c2ccc(C(=O)c3ccccc3)cc2)cc1C(=O)NCCN1CCCC1 | – | 0.106 | – | – |
| Cn1cc(NC(=O)c2ccc(C(=O)c3ccc(C(=O)Nc4cn(C)c(C(=O)NCCN5CCOCC5)n4)cc3)cc2)nc1C(=O)NCCN1CCOCC1 | > 32 | – | > 32 | – |
| CN(C)c1ccc(NC(=O)c2cc(NC(=O)c3ccc(C(=O)c4ccc(C(=O)Nc5cc(C(=O)Nc6ccc(N(C)C)cc6)n(C)c5)cc4)cc3)cn2C)cc1 | > 32 | 0.391 | > 32 | – |
| Cn1cc(NC(=O)c2ccc(C(=O)c3ccc(C(=O)Nc4cc(C(=O)NCCN5CCCCC5)n(C)c4)cc3)cc2)cc1C(=O)NCCN1CCCCC1 | 0.5 (≈ 0.68 µM) | 0.931 | 1 (≈ 1.36 µM) | Activity (Staphylococcus aureus [14]): inactive; Activity (Staphylococcus aureus [15]): inactive; MIC (Escherichia coli): 16 µg/mL (≈ 21.8 µM); Activity (Staphylococcus aureus [16]): inactive; MIC (Staphylococcus aureus [6]): 0.5 µg/mL (≈ 0.68 µM); Activity (Staphylococcus aureus [17]): inactive; Activity (Staphylococcus aureus [18]): inactive; Activity (CHO): Not Active; MIC (Enterococcus): 4 µg/mL (≈ 5.44 µM); Activity (Staphylococcus aureus [19]): Active |
